# Measurements pooled from the literature.
# Target: MAP/microtubule affinity-regulating kinase 4 (MARK4, Homo sapiens, UniProt Q96L34)
# One construct used (Q96L34 1-752): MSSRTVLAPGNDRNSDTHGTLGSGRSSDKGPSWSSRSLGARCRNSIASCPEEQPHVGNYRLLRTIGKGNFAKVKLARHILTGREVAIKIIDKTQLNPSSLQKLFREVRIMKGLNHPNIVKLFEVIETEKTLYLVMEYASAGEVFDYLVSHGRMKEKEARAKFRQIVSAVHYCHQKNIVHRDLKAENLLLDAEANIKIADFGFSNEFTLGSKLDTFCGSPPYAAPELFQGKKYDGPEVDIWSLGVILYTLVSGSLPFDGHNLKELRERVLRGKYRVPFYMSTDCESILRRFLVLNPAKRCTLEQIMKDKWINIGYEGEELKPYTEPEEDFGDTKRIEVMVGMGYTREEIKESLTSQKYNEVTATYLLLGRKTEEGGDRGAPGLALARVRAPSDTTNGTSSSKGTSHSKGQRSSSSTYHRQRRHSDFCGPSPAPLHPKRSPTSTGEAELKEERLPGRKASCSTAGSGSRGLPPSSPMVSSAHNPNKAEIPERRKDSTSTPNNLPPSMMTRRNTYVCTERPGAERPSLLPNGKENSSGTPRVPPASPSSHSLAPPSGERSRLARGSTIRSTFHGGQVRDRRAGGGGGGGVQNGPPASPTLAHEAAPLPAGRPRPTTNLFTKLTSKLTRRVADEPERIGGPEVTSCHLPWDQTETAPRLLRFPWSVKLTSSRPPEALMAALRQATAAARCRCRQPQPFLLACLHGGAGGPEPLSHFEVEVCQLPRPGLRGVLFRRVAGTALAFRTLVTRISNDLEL
Structure (SMILES),assay,setting,remaining binding
CN(CCCC(F)(F)F)c1nccc(-c2cnn3ncccc23)n1,binding,1 µM,90%
CNCc1ccccc1-c1csc([C@@H](C)Nc2nc(C)nc3cc(OC)c(OC)cc23)c1,"cell-free assay, competition with immobilised ligand",1 µM,100%
COc1ncc2cc3ccccc3nc2c1C#N,"cell-free assay, competition with immobilised ligand",5 µM,64%
CNC(=O)[C@@H]1CC[C@@H](n2c(-c3ccc4cnccc4c3)nc3ccc(C(=O)NCc4cccc(C(N)=O)c4)cc32)C1,"binding, competition with immobilised ligand",1 µM,98%
Cc1c(NC(=O)c2cc(C(N)=O)nc3cc(F)ccc23)c(C(F)(F)F)nn1Cc1ccc(C(C)(C)C)cc1,"cell-free assay, competition with immobilised ligand",1 µM,97%
O=C(c1ccc(Nc2ncc(Cl)c(-c3ccc(Cl)s3)n2)cc1)N1CCC(N2CCCC2)CC1,"binding, competition with immobilised ligand",1 µM,23%
c1cncc(-c2cccc(Nc3nccc(NC4CCCCC4)n3)c2)c1,"binding, competition with immobilised ligand",10 µM,80%
CN(C)c1ncc(F)c(-c2cnn3ncccc23)n1,binding,1 µM,100%
CC(=O)c1c(NS(C)(=O)=O)c2cc(-c3ccc(Cl)cc3)c(-c3ccc(Cl)cc3Cl)nc2n(C)c1=O,"cell-free assay, competition with immobilised ligand",1 µM,100%
COc1cnc(Nc2cccc(S(N)(=O)=O)c2)nc1N1CCN(c2ccccc2)C(=O)C1,"binding, competition with immobilised ligand",1 µM,100%
CC(C)CC(=O)N1CCc2nc(-c3ccc(Br)cc3)nc(N(C)Cc3ccccc3)c2C1,"cell-free assay, competition with immobilised ligand",0.1 µM,100%
Cc1cnc(Nc2ccc(C(=O)N3CCC(N4CCCC4)CC3)cc2)nc1-c1cc2ccccc2s1,"binding, competition with immobilised ligand",1 µM,35%
CN(c1nccc(-c2cnn3ncccc23)n1)C1CC1,binding,1 µM,76%
CCCOc1ccc([C@H]2[C@H](C(=O)O)[C@@H](c3ccc4c(c3)OCO4)CN2CC(=O)Nc2c(CC)cccc2CC)cc1,"cell-free assay, competition with immobilised ligand",1 µM,97%
COc1ccnn2ncc(-c3ccnc(N(C)C)n3)c12,binding,1 µM,100%
O=C(NCC1CCOCC1)c1n[nH]cc1NC(=O)c1c(F)cccc1F,"binding, competition with immobilised ligand",1 µM,98%
C[C@@H]1CCN(c2nccc(-c3cnn4ncccc34)n2)C1,binding,1 µM,100%
Nc1c(C(=O)NCc2ccc(C(=O)NCCCC3CCCCC3)cc2)cnn1-c1ccccc1,"cell-free assay, competition with immobilised ligand",0.1 µM,76%
O=C(NCCCN1CCOCC1)c1ccc(Nc2ncc(Cl)c(-c3ccc(Cl)s3)n2)cc1,"binding, competition with immobilised ligand",1 µM,24%
Cc1cnn2ncc(-c3ccnc(N(C)C)n3)c2c1,binding,1 µM,91%
